According to ChEMBL document CHEMBL2384909, “Development of Novel Alkene Oxindole Derivatives As Orally Efficacious AMP-Activated Protein Kinase Activators” (ACS Med Chem Lett, 2013):
Active and inactive are the calls of the source. The rule behind the calls is not given here.

Tests used:
[1] = molecular target: T1, Cytochrome P450 1A2 (Homo sapiens, UniProt P05177); assay: Inhibition of CYP1A2 (unknown origin); type: ADME
T1 sequence (P05177 whole entry): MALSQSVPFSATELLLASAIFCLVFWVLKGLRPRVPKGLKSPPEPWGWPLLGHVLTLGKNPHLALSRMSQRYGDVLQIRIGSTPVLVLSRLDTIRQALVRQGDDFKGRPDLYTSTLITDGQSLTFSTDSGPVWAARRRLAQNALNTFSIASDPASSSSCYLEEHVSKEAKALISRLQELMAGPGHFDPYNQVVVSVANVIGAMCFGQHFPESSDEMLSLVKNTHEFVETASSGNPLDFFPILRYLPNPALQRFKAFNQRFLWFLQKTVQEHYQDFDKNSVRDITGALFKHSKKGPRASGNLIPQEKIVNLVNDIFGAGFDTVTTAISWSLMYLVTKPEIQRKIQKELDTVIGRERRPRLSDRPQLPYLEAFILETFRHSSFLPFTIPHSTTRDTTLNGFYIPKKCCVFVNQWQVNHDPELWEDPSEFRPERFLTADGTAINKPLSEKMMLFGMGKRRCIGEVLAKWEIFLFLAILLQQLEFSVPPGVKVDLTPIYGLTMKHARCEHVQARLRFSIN

[2] = molecular target: Cytochrome P450 2D6 (Homo sapiens, UniProt P10635); assay: Inhibition of CYP2D6 (unknown origin); type: ADME
[3] = molecular target: T2, Inhibitor of nuclear factor kappa-B kinase subunit beta (Homo sapiens) (UniProt O14920); assay: Activity at IKKbeta (unknown origin)
T2 sequence (whole entry): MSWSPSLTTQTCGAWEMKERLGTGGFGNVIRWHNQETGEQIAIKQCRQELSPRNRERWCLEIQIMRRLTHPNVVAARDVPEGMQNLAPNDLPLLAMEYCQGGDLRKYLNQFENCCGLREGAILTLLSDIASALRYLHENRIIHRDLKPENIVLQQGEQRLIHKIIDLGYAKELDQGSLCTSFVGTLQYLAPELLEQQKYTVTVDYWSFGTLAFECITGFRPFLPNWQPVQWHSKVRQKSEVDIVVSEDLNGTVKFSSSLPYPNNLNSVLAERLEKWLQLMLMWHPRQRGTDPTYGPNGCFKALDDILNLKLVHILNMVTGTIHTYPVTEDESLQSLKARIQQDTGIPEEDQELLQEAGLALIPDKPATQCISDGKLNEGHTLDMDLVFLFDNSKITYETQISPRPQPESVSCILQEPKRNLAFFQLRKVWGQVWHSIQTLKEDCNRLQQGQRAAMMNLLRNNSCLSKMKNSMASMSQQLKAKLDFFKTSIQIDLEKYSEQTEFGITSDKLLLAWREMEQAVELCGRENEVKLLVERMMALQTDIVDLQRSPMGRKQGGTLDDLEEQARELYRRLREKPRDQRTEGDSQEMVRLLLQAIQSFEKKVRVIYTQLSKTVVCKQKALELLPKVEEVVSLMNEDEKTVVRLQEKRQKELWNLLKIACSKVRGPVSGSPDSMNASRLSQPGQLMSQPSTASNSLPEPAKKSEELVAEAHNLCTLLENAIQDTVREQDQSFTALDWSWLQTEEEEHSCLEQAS

[4] = tested on: L6; assay: Activation of AMPK in rat L6 cells assessed as stimulation of glucose uptake after 15 mins; type: cell-based
[5] = molecular target: AMPK alpha2/beta1/gamma1 (Homo sapiens, UniProt P54619+P54646+Q9Y478); assay: Activation of recombinant AMPK alpha2beta1gamma1 (unknown origin) after 2 hrs by scintillation proximity assay; type: protein-complex assay
Method in brief: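 Activation of bacterially expressed AMPK α2β1γ1 was measured by scintillation proximity assay. Efficacy is expressed relative to AMP.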

Sequence of Cytochrome P450 2D6 (P10635 whole entry): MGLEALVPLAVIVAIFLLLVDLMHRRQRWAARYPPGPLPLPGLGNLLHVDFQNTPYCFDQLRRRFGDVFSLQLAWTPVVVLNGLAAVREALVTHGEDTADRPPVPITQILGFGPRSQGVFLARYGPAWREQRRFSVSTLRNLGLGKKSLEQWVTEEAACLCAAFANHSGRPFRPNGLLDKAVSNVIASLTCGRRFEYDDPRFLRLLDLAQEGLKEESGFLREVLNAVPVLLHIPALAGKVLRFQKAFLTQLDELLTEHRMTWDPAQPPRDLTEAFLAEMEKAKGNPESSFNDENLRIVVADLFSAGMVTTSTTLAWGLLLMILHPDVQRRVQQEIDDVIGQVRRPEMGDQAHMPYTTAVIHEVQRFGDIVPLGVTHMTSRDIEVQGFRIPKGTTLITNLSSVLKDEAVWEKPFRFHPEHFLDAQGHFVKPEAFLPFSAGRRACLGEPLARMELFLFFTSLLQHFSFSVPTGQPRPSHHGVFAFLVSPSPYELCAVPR
Sequence of AMPK alpha2/beta1/gamma1 (P54646 whole entry): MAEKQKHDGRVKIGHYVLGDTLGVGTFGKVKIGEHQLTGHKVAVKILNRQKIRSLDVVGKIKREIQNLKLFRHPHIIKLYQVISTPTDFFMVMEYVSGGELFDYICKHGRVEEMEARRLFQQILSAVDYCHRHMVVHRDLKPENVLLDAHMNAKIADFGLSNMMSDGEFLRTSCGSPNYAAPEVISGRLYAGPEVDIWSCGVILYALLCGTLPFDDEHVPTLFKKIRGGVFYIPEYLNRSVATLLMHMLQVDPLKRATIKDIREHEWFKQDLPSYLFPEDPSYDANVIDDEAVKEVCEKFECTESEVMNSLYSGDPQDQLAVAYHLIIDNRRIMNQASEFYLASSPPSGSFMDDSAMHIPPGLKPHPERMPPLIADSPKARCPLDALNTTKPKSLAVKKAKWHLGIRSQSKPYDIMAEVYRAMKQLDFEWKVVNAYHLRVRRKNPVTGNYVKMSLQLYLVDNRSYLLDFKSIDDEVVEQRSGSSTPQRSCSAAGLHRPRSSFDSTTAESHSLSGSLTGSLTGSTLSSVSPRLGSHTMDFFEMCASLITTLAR
Sequence of AMPK alpha2/beta1/gamma1 (P54619 whole entry): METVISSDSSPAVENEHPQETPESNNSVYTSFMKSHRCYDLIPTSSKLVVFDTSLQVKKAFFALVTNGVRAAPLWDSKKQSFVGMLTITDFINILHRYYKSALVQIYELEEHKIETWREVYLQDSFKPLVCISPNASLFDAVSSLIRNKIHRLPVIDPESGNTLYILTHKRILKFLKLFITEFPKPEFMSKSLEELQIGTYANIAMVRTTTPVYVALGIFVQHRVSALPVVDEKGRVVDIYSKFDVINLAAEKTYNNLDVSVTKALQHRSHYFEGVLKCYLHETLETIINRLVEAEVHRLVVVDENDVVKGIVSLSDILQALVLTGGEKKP
Sequence of AMPK alpha2/beta1/gamma1 (Q9Y478 whole entry): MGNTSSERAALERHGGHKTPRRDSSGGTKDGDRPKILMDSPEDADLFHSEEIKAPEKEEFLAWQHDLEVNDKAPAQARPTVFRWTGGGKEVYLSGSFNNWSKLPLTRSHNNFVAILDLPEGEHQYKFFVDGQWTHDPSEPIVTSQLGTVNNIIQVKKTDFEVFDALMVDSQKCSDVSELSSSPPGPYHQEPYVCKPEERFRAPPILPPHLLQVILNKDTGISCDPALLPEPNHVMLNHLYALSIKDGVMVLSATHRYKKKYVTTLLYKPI

inhibition (INH) [1]: Not Active | inhibition (INH) [2]: Not Active | Activity [3]: inactive | EC50 [5]: 1200 nM
Structure (SMILES): O=C(O)c1cccc(CN2C(=O)/C(=C(\c3ccccc3)c3ccc(Cl)cc3)c3ccccc32)c1
Activity [4]: Dose-dependent effect
